Blank lines part the entries; values can stand above or below the compound they belong to.
How the values were obtained:
[1] = target: T1, Glutamate receptor ionotropic, NMDA 2B (Homo sapiens, UniProt Q13224); assay: Displacement of [3H]-ifenprodil from GluN2B (unknown origin) expressed in mouse L(tk) cells measured after 120 mins by scintillation counting analysis
[2] = target: T2, Sigma intracellular receptor 2 (Rattus norvegicus, UniProt Q5U3Y7); assay: Displacement of [3H]di-o-tolylguanidine from sigma2 receptor in rat liver membranes measured after 120 mins by scintillation counting analysis; assay type: cell membranes
T2 sequence (Q5U3Y7 whole entry): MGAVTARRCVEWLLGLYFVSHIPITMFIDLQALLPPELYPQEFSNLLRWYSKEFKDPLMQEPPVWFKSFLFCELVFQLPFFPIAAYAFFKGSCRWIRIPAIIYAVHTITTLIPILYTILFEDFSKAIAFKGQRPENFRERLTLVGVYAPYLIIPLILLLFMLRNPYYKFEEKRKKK

[3] = target: Sigma non-opioid intracellular receptor 1 (Cavia porcellus, UniProt Q60492); assay: Displacement of [3H]-(+)-pentazocine from sigma1 receptor in guinea pig brain cortex membranes measured after 120 mins by scintillation counting analysis; assay type: cell membranes
Sequence of Sigma non-opioid intracellular receptor 1 (Q60492 whole entry): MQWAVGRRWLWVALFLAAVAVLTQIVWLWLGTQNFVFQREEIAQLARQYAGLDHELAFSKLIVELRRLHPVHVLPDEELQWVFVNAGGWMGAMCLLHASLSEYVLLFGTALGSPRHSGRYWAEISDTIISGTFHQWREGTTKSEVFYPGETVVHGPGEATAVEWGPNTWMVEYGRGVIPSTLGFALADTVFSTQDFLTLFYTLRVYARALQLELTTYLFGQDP

[4] = target: T1, Glutamate receptor ionotropic, NMDA 2B; assay: Inhibition of GluN2B (unknown origin)
[5] = target: Glutamate receptor ionotropic, NMDA 2B (Homo sapiens, UniProt Q05586+Q13224); assay: Displacement of [3H]-ifenprodil from GluN2B (unknown origin) expressed in L(tk) cells by radio ligand binding assay; assay type: cell-based
Sequence of Glutamate receptor ionotropic, NMDA 2B (Homo sapiens, UniProt Q05586+Q13224) (Q13224 whole entry, one chain of several): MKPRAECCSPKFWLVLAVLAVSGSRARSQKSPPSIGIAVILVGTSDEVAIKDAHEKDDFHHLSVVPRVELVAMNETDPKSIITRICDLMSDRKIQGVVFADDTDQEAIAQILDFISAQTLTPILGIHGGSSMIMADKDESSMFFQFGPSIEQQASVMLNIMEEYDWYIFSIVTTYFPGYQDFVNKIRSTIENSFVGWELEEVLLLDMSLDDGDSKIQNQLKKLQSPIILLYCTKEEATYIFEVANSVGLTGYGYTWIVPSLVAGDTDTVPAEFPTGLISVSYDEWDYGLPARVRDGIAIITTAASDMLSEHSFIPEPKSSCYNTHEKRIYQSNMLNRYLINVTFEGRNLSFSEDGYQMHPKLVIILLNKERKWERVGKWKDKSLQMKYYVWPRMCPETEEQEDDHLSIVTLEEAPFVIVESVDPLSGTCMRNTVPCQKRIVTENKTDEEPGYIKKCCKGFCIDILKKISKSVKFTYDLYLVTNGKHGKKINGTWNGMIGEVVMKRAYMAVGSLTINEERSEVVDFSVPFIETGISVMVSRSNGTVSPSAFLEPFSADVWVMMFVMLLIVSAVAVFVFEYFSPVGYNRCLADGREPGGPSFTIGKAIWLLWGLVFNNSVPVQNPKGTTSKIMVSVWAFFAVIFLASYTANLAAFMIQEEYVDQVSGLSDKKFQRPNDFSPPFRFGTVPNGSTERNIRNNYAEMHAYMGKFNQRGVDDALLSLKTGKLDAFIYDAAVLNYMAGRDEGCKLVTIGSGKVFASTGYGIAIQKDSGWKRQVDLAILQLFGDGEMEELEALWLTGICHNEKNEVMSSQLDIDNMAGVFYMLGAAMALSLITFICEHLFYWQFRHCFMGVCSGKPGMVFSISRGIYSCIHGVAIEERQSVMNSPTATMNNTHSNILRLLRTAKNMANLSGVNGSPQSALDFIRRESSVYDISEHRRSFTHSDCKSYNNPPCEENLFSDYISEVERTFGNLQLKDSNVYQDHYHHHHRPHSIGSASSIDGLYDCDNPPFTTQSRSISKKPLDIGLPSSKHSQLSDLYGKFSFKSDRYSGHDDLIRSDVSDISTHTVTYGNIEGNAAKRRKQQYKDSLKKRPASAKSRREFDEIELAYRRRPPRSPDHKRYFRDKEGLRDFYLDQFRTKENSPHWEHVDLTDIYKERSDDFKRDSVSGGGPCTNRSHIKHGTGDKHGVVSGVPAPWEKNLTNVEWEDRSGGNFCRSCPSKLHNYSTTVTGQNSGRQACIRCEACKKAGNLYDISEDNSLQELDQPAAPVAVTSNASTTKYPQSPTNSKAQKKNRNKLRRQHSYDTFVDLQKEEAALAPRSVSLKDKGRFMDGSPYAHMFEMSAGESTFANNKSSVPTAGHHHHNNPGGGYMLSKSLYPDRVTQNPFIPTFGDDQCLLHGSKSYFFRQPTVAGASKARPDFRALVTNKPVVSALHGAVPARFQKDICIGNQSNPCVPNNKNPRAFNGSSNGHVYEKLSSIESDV
Method in brief: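 Mouse L(tk-) cells stably carrying dexamethasone-inducible GluN1a/GluN2B (1:5) were induced for 24 h with 4 μM dexamethasone plus 4 μM ketamine, then sonicated to membranes (about 20 μg protein). […] Filtration and scintillation counting, in duplicate. Ki by Cheng–Prusoff (Kd 7.6 nM), mean ± SEM of n=3.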

T1 sequence (Q13224 whole entry): as the sequence (Q13224 whole entry, one chain of several) above

Structure (SMILES): OC1CC(NCc2ccccc2)CCc2sccc21 (mixture of isomers)
Ki [1]: 204 nM
Ki [2]: 606 nM
Ki [3]: 737 nM

Structure (SMILES): COc1ccc2c(c1)CC[C@H](NCCCc1ccccc1)C[C@H]2O (relative stereo)
Ki [1]: 48 nM
Ki [2]: 1100 nM
Ki [3]: 167 nM
Ki [4]: 48 nM

Structure (SMILES): Nc1ccc2c(c1)CCC(NCc1ccccc1)CC2 (stereo unspecified)
Ki [1]: 128 nM
Ki [5]: 128 nM
Ki [2]: 770 nM
Ki [3]: 470 nM

Now those with a lower Ki [2], led by results:

Ki [1]: 26 nM
Ki [2]: 50 nM
Ki [3]: 79 nM
Structure (SMILES): c1ccc(CNC2CCc3ccsc3CC2)cc1 (stereo unspecified)

Ki [2]: 9.2 nM
Ki [3]: 132 nM
Structure (SMILES): COc1ccc2c(c1)CC[C@H](NCCCc1ccccc1)C[C@@H]2O (relative stereo)
